Assay results reported in ChEMBL document CHEMBL1143574, “N-[18F] fluoroethylpiperidin-4ylmethyl acetate, a novel lipophilic acetylcholine analogue for PET measurement of brain acetylcholinesterase activity” (J Med Chem, 2005).

Assays:
[1] = (§1) Partition coefficient (logP) measured in a mixture of 1-octanol/phosphate buffer (0.1 M, pH 7.4); assay type: physicochemical
Method in brief: (§2)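 Labeled ester or metabolite added to 1:1 1-octanol/0.1 M phosphate buffer pH 7.4, shaken vigorously, equilibrated 1 h at room temperature. Phase radioactivity counted by gamma or liquid scintillation counter, purity checked by TLC. Value = organic/aqueous concentration ratio.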

[2] = as §1; assay type: physicochemical; method in brief: as §2; remark: listed apart in the source
[3] = First-order hydrolysis rate constant in rat cerebral cortical homogenate at a unit tissue concentration (g/mL) without inhibitor; assay type: ADME, tissue-based
Method in brief: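 Rat (Wistar, male, 8 wk, 210-230 g, n=3) cerebral cortex homogenized in ice-cold 0.1 M phosphate buffer pH 7.4 and diluted. Labeled ester (15 kBq) added to start reaction. Unchanged ester and metabolite separated by TLC and quantified by phosphor imaging. Rate = −ln(A2/A1)/(T2−T1)/C. Statistics by Games-Howell test.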

[4] = biological target: T1, Acetylcholinesterase (Rattus norvegicus) (UniProt P37136); assay: Specificity for rat brain acetylcholinesterase as rate of hydrolysis using BW284c51
T1 sequence (whole entry): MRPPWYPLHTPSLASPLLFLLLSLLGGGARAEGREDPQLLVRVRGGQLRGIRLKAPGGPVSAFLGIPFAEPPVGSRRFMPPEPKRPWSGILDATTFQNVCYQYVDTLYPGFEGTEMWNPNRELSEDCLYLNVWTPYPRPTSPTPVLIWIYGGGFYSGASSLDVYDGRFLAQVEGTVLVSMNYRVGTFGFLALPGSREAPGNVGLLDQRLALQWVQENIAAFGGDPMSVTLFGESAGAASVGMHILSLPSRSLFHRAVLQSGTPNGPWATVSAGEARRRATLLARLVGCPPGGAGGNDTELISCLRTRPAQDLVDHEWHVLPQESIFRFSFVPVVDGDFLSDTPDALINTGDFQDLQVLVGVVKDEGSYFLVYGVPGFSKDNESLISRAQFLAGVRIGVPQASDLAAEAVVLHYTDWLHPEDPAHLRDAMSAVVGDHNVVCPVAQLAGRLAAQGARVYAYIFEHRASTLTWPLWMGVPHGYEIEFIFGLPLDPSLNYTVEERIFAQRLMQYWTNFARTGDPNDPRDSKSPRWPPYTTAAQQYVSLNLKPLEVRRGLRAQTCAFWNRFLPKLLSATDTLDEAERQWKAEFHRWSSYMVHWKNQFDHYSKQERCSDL
Method in brief: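 Rat cerebral cortex homogenate (Wistar, male, 8 wk, n=3) in 0.1 M phosphate buffer pH 7.4, run with labeled ester (15 kBq) with or without BW284c51 (30 nM). Hydrolysis rate measured by TLC and phosphor imaging of remaining ester. Specificity = […].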

[5] = tested as the 11C-labelled form
[6] = tested as the 18F-labelled form

With `CC(=O)OCC1CCN(CC[18F])CC1` the logD [1] was 0.04, the logD [2] was -1.3 and the Total rate [3] was 1.67 min⁻¹.

Molecule `CC(=O)OC1CCN(C)CC1` has a Specificity [4, 5] of 97%.

With `CCC(=O)OC1CCN([11CH3])CC1` the logD [1] was -0.22, the logD [2] was -2.2 and the Total rate [3] was 0.41 min⁻¹.

`CC(=O)OC1CCN(CCF)CC1` showed a Specificity [4, 6] of 65%.

Molecule `CCC(=O)OC1CCN(C)CC1` has a Specificity [4, 5] of 82%.

In the case of `CC(=O)OC1CCN(CC[18F])CC1`, the logD [1] was -0.11, the logD [2] was -1.9 and the Total rate [3] was 0.1 min⁻¹.

`CC(=O)OC1CCN([11CH3])CC1` gave a logD [1] of -0.3, a logD [2] of -2.2 and a Total rate [3] of 1.73 min⁻¹.

In the case of `CC(=O)OCC1CCN(CCF)CC1`, the Specificity [4, 6] was 86%.
